ChEMBL document CHEMBL2417507, “Synthesis and bioevaluation of some new isoniazid derivatives” (Bioorg Med Chem, 2013)
In brackets after ≈: the same amount, converted by molar mass. Activity calls are given as the source filed them. The calls are words filed in the database; no cut-off is given here.

What was measured:
Staphylococcus aureus = experiment: Antibacterial activity against Staphylococcus aureus assessed as growth inhibition at 1 mg/mL after 24 hrs by agar-disk diffusion technique; type: functional, organism-based
Procedure, shortened: (§1)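 Agar-disk diffusion, adapted: plates seeded with 0.5 McFarland suspension prepared from 24 h cultures; 5 µL of a 1 mg/mL compound solution spotted onto the seeded solid medium; incubated 24 h at 37 °C. Stocks made in DMSO.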

Acinetobacter baumannii [1] = experiment: Antibacterial activity against Acinetobacter baumannii 192 assessed as growth inhibition at 1 mg/mL after 24 hrs by agar-disk diffusion technique; type: functional, organism-based; procedure, shortened: as §1
HCT-8 [2] = experiment: Induction of apoptosis in human HCT8 cells assessed as early apoptotic cells at 50 ug/mL after 24 hrs by Annexin V-FITC and propidium iodide staining-based flow cytometric analysis (reference value: 1.57%); type: cell-based; details: hct-8, 24 h
Pseudomonas putida = experiment: Antibacterial activity against Pseudomonas putida 160 assessed as growth inhibition at 1 mg/mL after 24 hrs by agar-disk diffusion technique; type: functional, organism-based; procedure, shortened: as §1
HCT-8 [3] = experiment: Increase in NAT2 gene expression in human HCT8 cells at 50 ug/mL after 24 hrs by RT-PCR analysis; type: ADME, cell-based; details: hct-8, 24 h
HCT-8 [4] = experiment: Cell cycle arrest in human HCT8 cells assessed as accumulation at G0/G1 phase at 50 ug/mL after 24 hrs by propidium iodide staining-based flow cytometric analysis (reference value: 46.43%); type: ADME; details: hct-8, 24 h
HCT-8 [5] = experiment: Cell cycle arrest in human HCT8 cells assessed as accumulation at S phase at 50 ug/mL after 24 hrs by propidium iodide staining-based flow cytometric analysis (reference value: 39.43%); type: ADME; details: hct-8, 24 h
HCT-8 [6] = experiment: Induction of apoptosis in human HCT8 cells assessed as necrotic cells at 50 ug/mL after 24 hrs by Annexin V-FITC and propidium iodide staining-based flow cytometric analysis (reference value: 7.73%); type: cell-based; details: hct-8, 24 h
HCT-8 [7] = experiment: Cell cycle arrest in human HCT8 cells assessed as accumulation at G2/M phase at 50 ug/mL after 24 hrs by propidium iodide staining-based flow cytometric analysis (reference value: 13.83%); type: ADME; details: hct-8, 24 h
[8] = test system: Mycobacterium tuberculosis; experiment: Antimycobacterial activity against Mycobacterium tuberculosis after 8 days by micro plate Alamar Blue assay; type: functional; details: 192 h
Procedure, shortened: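 Clinical M. tuberculosis strain grown in Middlebrook 7H9 broth. Compounds were dissolved in DMSO and serially diluted twofold on the plate, final 25 to 0.012 µg/mL. Plates were sealed and held 8 days at 37 °C. Alamar Blue with 10% Tween 80 (1:1) was then added for another 24 h at 37 °C. MIC was the lowest concentration preventing the blue-to-pink change.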

HCT-8 [9] = experiment: Increase in NAT1 gene expression in human HCT8 cells at 50 ug/mL after 24 hrs by RT-PCR analysis; type: ADME, cell-based; details: hct-8, 24 h
Citrobacter koseri = experiment: Antibacterial activity against Citrobacter koseri 1742 assessed as growth inhibition at 1 mg/mL after 24 hrs by agar-disk diffusion technique; type: functional, organism-based; procedure, shortened: as §1
Acinetobacter baumannii [10] = experiment: Antibacterial activity against Acinetobacter baumannii 136 assessed as growth inhibition at 1 mg/mL after 24 hrs by agar-disk diffusion technique; type: functional, organism-based; procedure, shortened: as §1
Enterobacter cloacae = experiment: Antibacterial activity against Enterobacter cloacae 1845 assessed as growth inhibition at 1 mg/mL after 24 hrs by agar-disk diffusion technique; type: functional, organism-based; procedure, shortened: as §1
Pseudomonas aeruginosa [11] = experiment: Antibacterial activity against Pseudomonas aeruginosa ATCC 27853 assessed as growth inhibition at 1 mg/mL after 24 hrs by agar-disk diffusion technique; type: functional, organism-based; procedure, shortened: as §1
[12] = Induction of apoptosis in human HCT8 cells assessed as viable cells at 50 ug/mL after 24 hrs by Annexin V-FITC and propidium iodide staining-based flow cytometric analysis (reference value: 87.7%); type: cell-based, HCT-8; details: read-out: Activity
Pseudomonas aeruginosa [13] = experiment: Antibacterial activity against Pseudomonas aeruginosa 1144 assessed as growth inhibition at 1 mg/mL after 24 hrs by agar-disk diffusion technique; type: functional, organism-based; procedure, shortened: as §1
HCT-8 [14] = experiment: Induction of apoptosis in human HCT8 cells assessed as late apoptotic cells at 50 ug/mL after 24 hrs by Annexin V-FITC and propidium iodide staining-based flow cytometric analysis (reference value: 2.97%); type: cell-based; details: hct-8, 24 h
[15] = test system: Radical scavenging activity; experiment: Antioxidant activity assessed as DPPH radical scavenging activity at 0.1 mg/mL after 30 mins under dark conditions by spectrophotometric analysis relative to control; type: functional
Procedure, shortened: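 Compounds dissolved in methanol at 0.1 mg/mL; 0.2 mL mixed with 1.8 mL of 2 × 10^-4 M DPPH in methanol and kept in the dark 30 min. Absorbance read at 517 nm. The blank was DPPH plus methanol. TAC (%) = (Abs initial − Abs 30 min)/Abs initial × 100.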

Staphylococcus hominis = experiment: Antibacterial activity against Staphylococcus hominis 1813 assessed as growth inhibition at 1 mg/mL after 24 hrs by agar-disk diffusion technique; type: functional, organism-based; procedure, shortened: as §1
Acinetobacter baumannii [16] = experiment: Antibacterial activity against Acinetobacter baumannii 135 assessed as growth inhibition at 1 mg/mL after 24 hrs by agar-disk diffusion technique; type: functional, organism-based; procedure, shortened: as §1
Proteus mirabilis = experiment: Antibacterial activity against Proteus mirabilis 1751 assessed as growth inhibition at 1 mg/mL after 24 hrs by agar-disk diffusion technique; type: functional, organism-based; procedure, shortened: as §1
Acinetobacter baumannii [17] = experiment: Antibacterial activity against Acinetobacter baumannii 247 assessed as growth inhibition at 1 mg/mL after 24 hrs by agar-disk diffusion technique; type: functional, organism-based; procedure, shortened: as §1
Pseudomonas aeruginosa [18] = experiment: Antibacterial activity against Pseudomonas aeruginosa 165 assessed as growth inhibition at 1 mg/mL after 24 hrs by agar-disk diffusion technique; type: functional, organism-based; procedure, shortened: as §1
Escherichia coli = experiment: Antibacterial activity against Escherichia coli 1777 assessed as growth inhibition at 1 mg/mL after 24 hrs by agar-disk diffusion technique; type: functional, organism-based; procedure, shortened: as §1
HCT-8 [19] = experiment: Cytotoxicity against human HCT8 cells at 50 ug/mL after 24 hrs by trypan blue exclusion assay; type: cell-based; details: hct-8, 24 h
Procedure, shortened: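 HCT8 cells (3 × 10^5 per 3.5-cm well) treated 24 h, then trypsinised, spun and resuspended in PBS. Suspension mixed 1:1 with 0.4% trypan blue for 1 min and viable/non-viable cells counted on a haemocytometer. Each experiment repeated three times.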

HCT-8 [20] = experiment: Cell cycle arrest in human HCT8 cells assessed as accumulation at G0/G1 phase at 25 ug/mL after 24 hrs by propidium iodide staining-based flow cytometric analysis (reference value: 46.43%); type: ADME; details: hct-8, 24 h
Klebsiella pneumoniae = experiment: Antibacterial activity against Klebsiella pneumoniae 1756 assessed as growth inhibition at 1 mg/mL after 24 hrs by agar-disk diffusion technique; type: functional, organism-based; procedure, shortened: as §1
HCT-8 [21] = experiment: Cell cycle arrest in human HCT8 cells assessed as accumulation at G2/M phase at 25 ug/mL after 24 hrs by propidium iodide staining-based flow cytometric analysis (reference value: 13.83%); type: ADME; details: hct-8, 24 h
HCT-8 [22] = experiment: Cell cycle arrest in human HCT8 cells assessed as accumulation at S phase at 25 ug/mL after 24 hrs by propidium iodide staining-based flow cytometric analysis (reference value: 39.43%); type: ADME; details: hct-8, 24 h
HCT-8 [23] = experiment: Decrease in NAT1 gene expression in human HCT8 cells at 25 ug/mL after 24 hrs by RT-PCR analysis; type: ADME, cell-based; details: hct-8, 24 h
Acinetobacter baumannii [24] = experiment: Antibacterial activity against Acinetobacter baumannii 122 assessed as growth inhibition at 1 mg/mL after 24 hrs by agar-disk diffusion technique; type: functional, organism-based; procedure, shortened: as §1
Acinetobacter baumannii [25] = experiment: Antibacterial activity against Acinetobacter baumannii 125 assessed as growth inhibition at 1 mg/mL after 24 hrs by agar-disk diffusion technique; type: functional, organism-based; procedure, shortened: as §1
HCT-8 [26] = experiment: Decrease in NAT2 gene expression in human HCT8 cells at 25 ug/mL after 24 hrs by RT-PCR analysis; type: ADME, cell-based; details: hct-8, 24 h
Morganella morganii = experiment: Antibacterial activity against Morganella morganii 2810 assessed as growth inhibition at 1 mg/mL after 24 hrs by agar-disk diffusion technique; type: functional, organism-based; procedure, shortened: as §1

With NC(S)(/C=C/c1ccccc1)NNC(=O)c1ccncc1 (stereo unspecified) the “growth inhibition (GI)” value (Staphylococcus aureus) was “Active”, the “growth inhibition (GI)” value (Acinetobacter baumannii [1]) was “Active” and the Activity (HCT-8 [2]) was 0.95%. The “growth inhibition (GI)” value (Pseudomonas putida) was “Active”, the Activity (HCT-8 [3]) was “Toxic” and the Activity (HCT-8 [4]) was 59.95%. The Activity (HCT-8 [5]) was 25.9%, the Activity (HCT-8 [6]) was 18.9% and the Activity (HCT-8 [7]) was 18.72%. The MIC [8] was 0.391 µg/mL (≈ 1.3 µM), the Activity (HCT-8 [9]) was “Toxic” and the “growth inhibition (GI)” value (Citrobacter koseri) was “Active”. For the same molecule, the “growth inhibition (GI)” value (Acinetobacter baumannii [10]) was “Active”, the “growth inhibition (GI)” value (Enterobacter cloacae) was “Active” and the “growth inhibition (GI)” value (Pseudomonas aeruginosa [11]) was “Active”. For the same molecule, the viability at 24 h, 50 ug/mL [12] was 67.9%, the “growth inhibition (GI)” value (Pseudomonas aeruginosa [13]) was “Active” and the Activity (HCT-8 [14]) was 12.2%. The TAC [15] was 88.2%, the “growth inhibition (GI)” value (Staphylococcus hominis) was “Active” and the “growth inhibition (GI)” value (Acinetobacter baumannii [16]) was “Active”.
For Cc1ccc(/C=C/C(N)(S)NNC(=O)c2ccncc2)cc1 (stereo unspecified), the “growth inhibition (GI)” value (Staphylococcus aureus) was “Active”, the “growth inhibition (GI)” value (Acinetobacter baumannii [1]) was “inactive” and the Activity (HCT-8 [2]) was 1.16%. For the same molecule, the “growth inhibition (GI)” value (Pseudomonas putida) was “Active”, the Activity (HCT-8 [3]) was “Toxic” and the Activity (HCT-8 [4]) was 72.35%. The Activity (HCT-8 [5]) was 13.1%, the Activity (HCT-8 [6]) was 28.5% and the Activity (HCT-8 [7]) was 11.15%. The MIC [8] was 0.781 µg/mL (≈ 2.48 µM), the Activity (HCT-8 [9]) was “Toxic” and the “growth inhibition (GI)” value (Acinetobacter baumannii [10]) was “Active”. For the same molecule, the “growth inhibition (GI)” value (Enterobacter cloacae) was “Active”, the “growth inhibition (GI)” value (Pseudomonas aeruginosa [11]) was “inactive” and the “growth inhibition (GI)” value (Proteus mirabilis) was “inactive”. The viability at 24 h, 50 ug/mL [12] was 54.3%, the “growth inhibition (GI)” value (Pseudomonas aeruginosa [13]) was “Active” and the Activity (HCT-8 [14]) was 16%. The TAC [15] was 12.5%, the “growth inhibition (GI)” value (Acinetobacter baumannii [17]) was “inactive” and the “growth inhibition (GI)” value (Staphylococcus hominis) was “Active”. For the same molecule, the “growth inhibition (GI)” value (Acinetobacter baumannii [16]) was “Active” and the “growth inhibition (GI)” value (Pseudomonas aeruginosa [18]) was “Active”.
For NC(=S)/C=C/c1ccccc1, the “growth inhibition (GI)” value (Staphylococcus aureus) was “Active”, the Activity (HCT-8 [2]) was 12.9% and the “growth inhibition (GI)” value (Pseudomonas putida) was “Active”. The “growth inhibition (GI)” value (Escherichia coli) was “Active”, the Activity (HCT-8 [19]) was “Toxic” and the Activity (HCT-8 [6]) was 22.9%. The Activity (HCT-8 [20]) was 33.09%, the “growth inhibition (GI)” value (Klebsiella pneumoniae) was “Active” and the Activity (HCT-8 [21]) was 27.82%. The Activity (HCT-8 [22]) was 43.45%, the Activity (HCT-8 [23]) was “Toxic” and the “growth inhibition (GI)” value (Citrobacter koseri) was “Active”. For the same molecule, the “growth inhibition (GI)” value (Acinetobacter baumannii [10]) was “Active”, the “growth inhibition (GI)” value (Enterobacter cloacae) was “Active” and the “growth inhibition (GI)” value (Proteus mirabilis) was “Active”. The viability at 24 h, 50 ug/mL [12] was 28.3%, the “growth inhibition (GI)” value (Acinetobacter baumannii [24]) was “Active” and the Activity (HCT-8 [14]) was 36%. The TAC [15] was 35.7%, the “growth inhibition (GI)” value (Staphylococcus hominis) was “Active” and the “growth inhibition (GI)” value (Acinetobacter baumannii [16]) was “Active”. The “growth inhibition (GI)” value (Pseudomonas aeruginosa [18]) was “Active”.
For NC(=S)/C=C/c1ccc(Cl)cc1, the “growth inhibition (GI)” value (Staphylococcus aureus) was “Active”, the Activity (HCT-8 [2]) was 22.7% and the “growth inhibition (GI)” value (Pseudomonas putida) was “Active”. For the same molecule, the “growth inhibition (GI)” value (Acinetobacter baumannii [25]) was “inactive”, the Activity (HCT-8 [19]) was “Toxic” and the Activity (HCT-8 [6]) was 24.9%. The Activity (HCT-8 [20]) was 31.35%, the “growth inhibition (GI)” value (Klebsiella pneumoniae) was “inactive” and the Activity (HCT-8 [26]) was “Toxic”. For the same molecule, the Activity (HCT-8 [21]) was 13.01%, the “growth inhibition (GI)” value (Morganella morganii) was “inactive” and the Activity (HCT-8 [22]) was 56.31%. For the same molecule, the “growth inhibition (GI)” value (Acinetobacter baumannii [10]) was “Active”, the “growth inhibition (GI)” value (Pseudomonas aeruginosa [11]) was “inactive” and the “growth inhibition (GI)” value (Proteus mirabilis) was “inactive”. The viability at 24 h, 50 ug/mL [12] was 18.7%, the Activity (HCT-8 [14]) was 33.7% and the TAC [15] was 15.7%. The “growth inhibition (GI)” value (Acinetobacter baumannii [17]) was “inactive” and the “growth inhibition (GI)” value (Acinetobacter baumannii [16]) was “Active”.
